ChEMBL document CHEMBL4406805, “Development of Inhibitors against Mycobacterium abscessus tRNA (m1G37) Methyltransferase (TrmD) Using Fragment-Based Approaches” (J Med Chem, 2019)
Values after ≈ are worked out from the molar mass of the structure shown. Active and inactive are the calls of the source. The rule behind the calls is not given here.

How the values were obtained:
[1] = system: Mycobacteroides abscessus; test: Binding affinity to Mycobacterium abscessus N-terminal His-tagged 3C protease linked full length tRNA (m1-G37) methyltransferase expressed in Escherichia coli BL21(DE3) assessed as change in melting temperature at 5 mM by SYPRO Orange dye based DSF assay
Outline: (§1)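 DSF with 10 μM Mab TrmD (His-tag cleaved) in 50 mM HEPES pH 7.5, 500 mM NaCl, 5x SYPRO Orange. Final DMSO was 5%, either as ligand stock or as DMSO alone. Samples were ramped from 25 to 95 °C in 0.5 °C steps of 30 s. ΔTm was taken relative to the DMSO control.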

[2] = system: Mycobacteroides abscessus; test: Binding affinity to Mycobacterium abscessus N-terminal His-tagged 3C protease linked full length tRNA (m1-G37) methyltransferase expressed in Escherichia coli BL21(DE3) assessed as change in melting temperature at 100 uM by SYPRO Orange dye based DSF assay; outline: as §1
[3] = Binding affinity to Mycobacterium abscessus N-terminal His-tagged 3C protease linked full length tRNA (m1-G37) methyltransferase expressed in Escherichia coli BL21(DE3) by isothermal titration calorimetry; design: species or system Mycobacteroides abscessus
Outline: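 ITC at 25 °C. TrmD (33 or 100 μM in cell) was dialysed overnight at 4 °C into 50 mM HEPES pH 7.5, 500 mM NaCl, 5% glycerol, with final DMSO 2–10%. Ligand:protein was 10–20:1. A 0.2 μL injection was discarded, followed by 19×2 or 39×1 μL injections at 60–150 s spacing. No-protein blanks were subtracted. Data were fitted to a one-site model (N fixed at 1 for weak binders). Mostly n = 1 with fit error; SD when n > 1.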

[4] = system: Mycobacterium tuberculosis; test: Antimycobacterial activity against Mycobacterium tuberculosis H37Rv incubated for 2 weeks in presence of 7H9/ADC medium; type: functional; conditions: 336 h
[5] = system: Mycobacterium tuberculosis; test: Antimycobacterial activity against Mycobacterium tuberculosis H37Rv incubated for 2 weeks in presence of 7H9/DPPC medium; type: functional; conditions: 336 h
[6] = system: Mycobacteroides abscessus; test: Binding affinity to Mycobacterium abscessus N-terminal His-tagged 3C protease linked full length tRNA (m1-G37) methyltransferase expressed in Escherichia coli BL21(DE3) after 15 mins by mass Spectrometry
Outline: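 Native nanoESI-MS. His-tag was removed with 3C protease before IMAC and gel filtration. TrmD was exchanged into 200 mM ammonium acetate pH 7.0. Protein (20 μM in titration) was equilibrated at room temperature for at least 15 min alone or with ligand (12.5–100 μM; 100 μM for screening) in 5% DMSO. Read-out was ligand occupancy (singly or doubly bound) of the 13+ and 14+ charge states.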

[7] = Antimycobacterial activity against Mycobacterium abscessus subsp. abscessus ATCC 19977 by CLSI M07-A9 protocol based method; type: functional; conditions: Mycobacteroides abscessus
[8] = system: Mycobacterium tuberculosis; test: Antimycobacterial activity against Mycobacterium tuberculosis H37Rv incubated for 2 weeks in presence of 7H9/glucose medium; type: functional; conditions: 336 h
[9] = system: Mycobacterium tuberculosis; test: Antimycobacterial activity against Mycobacterium tuberculosis H37Rv incubated for 2 weeks in presence of GAST-Fe medium; type: functional; conditions: 336 h
[10] = system: Mycobacteroides abscessus; test: Binding affinity to Mycobacterium abscessus N-terminal His-tagged 3C protease linked full length tRNA (m1-G37) methyltransferase expressed in Escherichia coli BL21(DE3) by reverse isothermal titration calorimetry
Outline: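 Reverse ITC at 25 °C. 420 μM TrmD was injected into 35 μM ligand in the cell. Buffer was 50 mM HEPES pH 7.5, 500 mM NaCl, 5% glycerol with DMSO; blank titrations were subtracted. Data were fitted to a one-site binding model, otherwise as for forward titrations.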

SMILES	ΔTm [2] [°C]	Kd [3] [µM]	other results
O=C(O)c1ccc2cc[nH]c2c1			ΔTm [1]: -0.6 °C
OB(O)c1ccc2[nH]ccc2c1			ΔTm [1]: 1.3 °C
O=C(OCc1ccc([N+](=O)[O-])cc1)c1cn[nH]c1	0.4		
O=C(OCc1cccc(OCc2ccccn2)c1)c1cn[nH]c1	2.5		
N#Cc1c(N)n[nH]c1-c1ccc2ccn(Cc3ccnc4ccccc34)c2c1	10.3		
N#Cc1c(N)n[nH]c1-c1ccc2cc[nH]c2c1	4.4	5	
CCOc1cccc(COC(=O)c2cn[nH]c2)c1	3.1	11	
CCOC(=O)c1cn[nH]c1	0.4	89	ΔTm [1]: 4 °C
OB(O)c1ccc2cc[nH]c2c1		260	ΔTm [1]: 4 °C
COC(=O)COc1cccc(COC(=O)c2cn[nH]c2)c1	2.6	10	
COc1ccc(-c2cc(N)[nH]n2)cc1		170	ΔTm [1]: 3 °C
N#Cc1c(N)n[nH]c1-c1ccc2ccn(Cc3ccc(CN4CCCC4)cc3)c2c1	12.9	27	MIC [4]: > 100 µM; MIC [5]: 12.5 µM; Activity [6]: Active; MIC [7]: 50 µM (≈ 19.8 µg/mL); MIC [8]: 25 µM
Nc1cc(-c2ccc3ccn(Cc4ccccc4)c3c2)[nH]n1	3.4	19	Activity [6]: Active
CN1CCN(Cc2ccc(Cn3ccc4ccc(-c5[nH]nc(N)c5C#N)cc43)cc2)CC1	12	73	MIC [5]: 6.3 µM; MIC [7]: 50 µM (≈ 21.3 µg/mL); MIC [8]: 12.5 µM; MIC [9]: 25 µM
COc1ccc(Cn2ccc3ccc(-c4cc(N)n[nH]4)cc32)cc1	3.4	59	
N#Cc1ccccc1Cn1ccc2ccc(-c3cc(N)n[nH]3)cc21	4.4	12	
NC(=O)c1ccccc1Cn1ccc2ccc(-c3cc(N)n[nH]3)cc21	1.4		
CCNC(=O)c1cn[nH]c1			ΔTm [1]: 0.4 °C
CC(C)N1CCN(Cc2ccc(Cn3ccc4ccc(-c5[nH]nc(N)c5C#N)cc43)cc2)CC1	11.9		MIC [4]: 12.5 µM; MIC [5]: 1.6 µM; MIC [7]: 50 µM (≈ 22.7 µg/mL); MIC [8]: 2.3 µM; MIC [9]: 6.3 µM
COc1cccc(COC(=O)c2cn[nH]c2)c1	3.5	14	
Nc1cc(-c2ccc3ccn(Cc4ccc(CN5CCCC5)cc4)c3c2)[nH]n1	7	490	MIC [4]: 100 µM; MIC [5]: 6.3 µM; MIC [7]: 50 µM (≈ 18.6 µg/mL); MIC [8]: 12.5 µM; MIC [9]: 25 µM
Nc1cc(-c2ccc3ccn(Cc4ccccn4)c3c2)[nH]n1	3.1	12	
CCOC(=O)c1cnn(CC#Cc2cc(COC(=O)c3cn[nH]c3)cc(OC)c2)c1	9.6	4.6	
N#Cc1c(N)n[nH]c1-c1ccc2ccn(Cc3ccc(CN4CCOCC4)cc3)c2c1	12.6		MIC [4]: > 100 µM; MIC [5]: 50 µM; MIC [7]: 50 µM (≈ 20.6 µg/mL); MIC [8]: 100 µM; MIC [9]: 50 µM
COc1cc(COC(=O)c2cn[nH]c2)cc(N2CCCC2)c1	3	10	

SMILES	ΔTm [2] [°C]	Kd [3] [µM]	other results
CN1CCCCC1Cn1ccc2ccc(-c3[nH]nc(N)c3C#N)cc21 (racemic)	8.8	0.59	
Nc1cc(-c2ccccc2)n[nH]1			ΔTm [1]: 1.5 °C
N#Cc1c(N)n[nH]c1-c1ccc2ccn(Cc3ccc(CN4CCCC4)cn3)c2c1	12	92	MIC [7]: 50 µM (≈ 19.9 µg/mL)
N#Cc1c(N)n[nH]c1-c1ccc2ccn(Cc3ccc(O)nc3)c2c1	8.3	1.3	
COc1cc(COC(=O)c2cn[nH]c2)cc(-c2cccnc2)c1	3.8	6.7	
N#Cc1c(N)n[nH]c1-c1ccc2ccn(Cc3cccnc3)c2c1	10.5	0.18	
O=C(OCc1ccccc1)c1cn[nH]c1	3.1	33	
COc1cc(COC(=O)c2cn[nH]c2)cc(Cc2cccnc2)c1	3	12	
CN1CCCC(Cn2ccc3ccc(-c4[nH]nc(N)c4C#N)cc32)C1 (racemic)	10.9	0.36	Activity [10]: Active
N#Cc1c(N)n[nH]c1-c1ccc2ccn(Cc3cccnc3O)c2c1	5.5	3.2	
COc1cccc(Cn2ccc3ccc(-c4cc(N)n[nH]4)cc32)c1	4.6	13	
N#Cc1c(N)n[nH]c1-c1ccc2ccn(Cc3ccc(CN4CCCCC4)cc3)c2c1	12.6		MIC [4]: 100 µM; MIC [7]: 50 µM (≈ 20.5 µg/mL); MIC [8]: 25 µM; MIC [9]: 50 µM
N#Cc1c(N)n[nH]c1-c1ccc2ccn(Cc3ccccn3)c2c1	8.3	0.5	
COc1cccc(-c2cc(N)n[nH]2)c1			ΔTm [1]: -0.5 °C
Nc1cc(-c2ccc3ccn(Cc4ccc(CN5CCCCC5)cc4)c3c2)[nH]n1	7.2		MIC [4]: > 100 µM; MIC [5]: 12.5 µM; MIC [7]: 50 µM (≈ 19.3 µg/mL); MIC [8]: 25 µM; MIC [9]: 50 µM
N#Cc1c(N)n[nH]c1-c1ccc2ccn(Cc3ccncc3)c2c1	11.5	0.12	MIC [4]: > 100 µM; MIC [7]: 50 µM (≈ 15.7 µg/mL); MIC [9]: 50 µM
O=C(OCc1cccc(OCCc2ccccc2)c1)c1cn[nH]c1	3		
Cc1ccc(-c2cc(N)[nH]n2)cc1			ΔTm [1]: 1.4 °C
Cc1c(N)n[nH]c1-c1ccc2ccn(Cc3ccc(CN4CCCC4)cc3)c2c1	6.1		
N#Cc1c(N)n[nH]c1-c1ccc2ccn(Cc3ccccc3)c2c1	10.1		Activity [6]: Active
N#Cc1cccc(COC(=O)c2cn[nH]c2)c1	2.8	30	
COC(=O)c1ccc(COC(=O)c2cn[nH]c2)cc1	0.9		
N#Cc1c(N)n[nH]c1-c1ccc2c(Cl)cn(Cc3cccnc3)c2c1	5.8	8.5	
Nc1cc(-c2ccc3cc[nH]c3c2)[nH]n1	1.1	110	ΔTm [1]: 4.8 °C
